Drawing on ChEMBL document CHEMBL3352009, “Glucopyranosylidene-spiro-iminothiazolidinone, a new bicyclic ring system: synthesis, derivatization, and evaluation for inhibition of glycogen phosphorylase by enzyme kinetic and crystallographic methods” (Bioorg Med Chem, 2014), this text covers Ki and inhibition for twelve molecules.

Activity calls are given as the source filed them. The calls are words filed in the database; no cut-off is given here.

Broadly, the Ki is the equilibrium dissociation constant of an inhibitor or competing ligand from its target. As usually defined, the inhibition is how much of the control response was suppressed.

For one test, the target named is T1, Glycogen phosphorylase, muscle form (Oryctolagus cuniculus, UniProt P00489).
T1 sequence (P00489 whole entry): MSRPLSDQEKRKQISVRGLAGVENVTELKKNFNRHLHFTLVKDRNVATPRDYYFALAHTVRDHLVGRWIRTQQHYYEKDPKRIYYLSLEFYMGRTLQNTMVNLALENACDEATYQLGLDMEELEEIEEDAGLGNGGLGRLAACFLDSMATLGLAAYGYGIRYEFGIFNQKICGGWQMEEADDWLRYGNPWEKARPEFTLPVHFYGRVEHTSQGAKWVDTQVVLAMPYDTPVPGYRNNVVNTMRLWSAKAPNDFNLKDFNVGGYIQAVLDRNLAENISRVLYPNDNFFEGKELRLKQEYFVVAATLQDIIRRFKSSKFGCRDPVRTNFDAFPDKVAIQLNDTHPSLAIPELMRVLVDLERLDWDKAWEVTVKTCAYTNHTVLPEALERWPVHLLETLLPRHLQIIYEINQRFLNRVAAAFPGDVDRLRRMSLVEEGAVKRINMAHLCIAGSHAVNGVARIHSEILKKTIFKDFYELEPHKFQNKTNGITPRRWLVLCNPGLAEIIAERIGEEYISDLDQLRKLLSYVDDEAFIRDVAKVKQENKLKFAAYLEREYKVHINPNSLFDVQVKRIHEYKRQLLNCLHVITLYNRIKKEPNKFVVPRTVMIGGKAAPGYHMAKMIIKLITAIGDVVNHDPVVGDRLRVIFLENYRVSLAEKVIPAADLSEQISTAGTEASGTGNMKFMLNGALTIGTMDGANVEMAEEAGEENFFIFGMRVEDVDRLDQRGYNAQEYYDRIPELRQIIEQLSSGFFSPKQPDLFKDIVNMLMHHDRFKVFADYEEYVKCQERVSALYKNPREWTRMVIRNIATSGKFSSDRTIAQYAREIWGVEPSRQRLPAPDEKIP
The test is described as follows: Inhibition of rabbit muscle glycogen phosphorylase b at pH 6.8 assessed as inorganic phosphate release. In outline:
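Rabbit muscle glycogen phosphorylase b; activity followed by inorganic phosphate release at pH 6.8. Inhibition constants reported as Ki, with part of the values derived from IC50 via the Cheng-Prusoff relation Ki = IC50/(1 + [S]/Km).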
Take `O=C(/N=C1/NC(=O)[C@]2(O[C@H](CO)[C@@H](O)[C@H](O)[C@H]2O)S1)c1ccccc1`: the Ki stood at 9 µM.
`O=C(/N=C1/NC(=O)[C@]2(O[C@H](CO)[C@@H](O)[C@H](O)[C@H]2O)S1)c1ccc2ccccc2c1`: the Ki came to 10 µM.
On to `O=C1N/C(=N/S(=O)(=O)c2cccc3ccccc23)S[C@@]12O[C@H](CO)[C@@H](O)[C@H](O)[C@H]2O`, for which the Ki amounted to 29 µM.
Still for that read-out and setting: then `O=C(/N=C1/NC(=O)[C@]2(O[C@H](CO)[C@@H](O)[C@H](O)[C@H]2O)S1)c1cccc2ccccc12`, with 15 µM; and `Cc1ccc(C(=O)/N=C2/NC(=O)[C@]3(O[C@H](CO)[C@@H](O)[C@H](O)[C@H]3O)S2)cc1`, with 35 µM.
Same read-out and setting: then `O=C1N/C(=N/S(=O)(=O)c2ccccc2)S[C@@]12O[C@H](CO)[C@@H](O)[C@H](O)[C@H]2O`, with 143 µM; and `CC(C)(C)C(=O)/N=C1/NC(=O)[C@]2(O[C@H](CO)[C@@H](O)[C@H](O)[C@H]2O)S1`, with 137 µM; and `O=C1N/C(=N/S(=O)(=O)c2ccc3ccccc3c2)S[C@@]12O[C@H](CO)[C@@H](O)[C@H](O)[C@H]2O`, with 153 µM.
For the molecule `Cc1ccc(S(=O)(=O)/N=C2/NC(=O)[C@]3(O[C@H](CO)[C@@H](O)[C@H](O)[C@H]3O)S2)cc1`, the Ki is 63 µM.
As to `N=C1NC(=O)[C@]2(O[C@H](CO)[C@@H](O)[C@H](O)[C@H]2O)S1`, the Ki was found to be 24 µM.

For another test, the target named is T2, Glycogen phosphorylase, muscle form (Oryctolagus cuniculus) (UniProt P00489).
T2 sequence (whole entry): T1 sequence (P00489 whole entry)
The test is described as follows: Inhibition of rabbit muscle glycogen phosphorylase b at pH 6.8 assessed as inorganic phosphate release at 1 mM.
Turning to `O=C1N2CCCN=C2S[C@@]12O[C@H](CO)[C@@H](O)[C@H](O)[C@H]2O`, the inhibition entry was “inactive”.
For `O=C1N2CCN=C2S[C@@]12O[C@H](CO)[C@@H](O)[C@H](O)[C@H]2O`, the inhibition is 48%.
